In the EternaBench riboswitch data:

Test system: MS2 coat protein
Experiment: apparent Kd, MS2 coat protein; higher = weaker binding; RNA-MaP array; FMN 200 µM where present
How it was run: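 On Illumina sequencing-chip clusters, designs were transcribed by stalled E. coli RNA polymerase and titrated with SNAP-549-labelled MS2 coat protein (0.7 or 1.5 nM, doubling to 3 µM), without and then with constant ligand, in 100 mM Tris-HCl pH 7.5, 80 mM KCl, 4 mM MgCl2, BSA, DTT, yeast tRNA and Tween-20. Apparent Kd is the median of filtered per-cluster curve fits to green signal normalised to red-channel RNA signal and control-cluster median Fmax.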

[1] = designed as: ON switch for flavin mononucleotide, no ligand
[2] = ligand present: flavin mononucleotide, designed as: ON switch for flavin mononucleotide
[3] = designed as: OFF switch for flavin mononucleotide, no ligand
[4] = ligand present: flavin mononucleotide, designed as: OFF switch for flavin mononucleotide

Sequence | apparent Kd [1] [nM] | apparent Kd [2] [nM] | apparent Kd [3] [nM] | apparent Kd [4] [nM]
CCUAAGGACACAGGAUAUAGCGUCGUGGCUGGGCUCCAACGGCGAGCGGCGCUAGAAGGGUGACCACAUGAGGAUCACCCAUGU | 522 | 150 | – | –
AGUGUCAUCGAGAAGGCCUCAACAUGAGGAUCACCCAUGUUGCAAAAUGGGAGGAUAUCGCGCAAAAAGCUACGUUUCGUAGCA | 43.1 | 6.96 | – | –
CGCGAACAGUUUUACAUGAGGAUCACCCAUGUGGACUCAUGGUAGGAUAUCGGGAAGGAGGAAACCGAGAAGGGCUGGUGAGCC | 312 | 256 | – | –
AGAUGACAUGUAGGAUAUCGAGGCCUGAGGCCUCGAGAAGGACAUGAGGAUCACCCAUGUUUGCCGAGCAUGGAAUCCCGCACU | – | – | 29.1 | 205
CCGGAAACGGGUAGCCUGACAUGAGGAUCACCCAUGUGAACCAAGGAUAUGGAUCCUAAUUGGAUCCAGAAGGUGGAAGGCUAC | 243 | 45.3 | – | –
AUGGCUAAUGAGAAGGUGUAUAUAAAUUAUAUACAAGGAUAUCGGUCAAGCAUGAAAACAUGAGGAUCACCCAUGUUAAGCCAU | 8.11 | 7.01 | – | –
UUUUAACAUGAGGAUCACCCAUGUGAGGAUAUCGAAAUUUAUAUUAAUAUUUUUAAAACGAGAAGGCACAUUUU | – | – | 61.3 | 84.8
GAACUGAAGCAUGGCUUUAGUCGUACAUGAGGAUCACCCAUGUAGGAUAUGGUAGGCAUAGCUUACUAGAAGGAUAGAGUGAUC | – | – | 187 | 63.4
CAGGAUAGAGGAUAUACAUAGAUACAGGUUCAUGUAAUCCUACAUGAGGAUCACCCAUGUAGAAGGCUAUCCUG | – | – | 15 | 43.3
GUAGCUAUCGGAGGAUAUCCAUACCGGAAACGGACAUGAGGAUCACCCAUGUGGCGAAAGCCUUGGGAGAAGGCCGAUAGCUAC | 5.06 | 3.36 | – | –
GUAGCAUUGAGAGGAUAUCCAUACCGGAAACGGACAUGAGGAUCACCCAUGUGGCGAAAGCCAUGGGAGAAGGCUCUAUGCUAC | 10.2 | 5.44 | – | –
AUAGUCGGGAGAUAAACUCGUGCGGUAGAAGGGUGAUACUGGACAUGAGGAUCACCCAUGUGCACACAGGAUAUGCCCGCGAGC | 83.6 | 24.3 | – | –
UGAUAGGACAGAGGAUAUACGUGCUAGAGAUACUAGCAAAGUAUCUUGACAUGAGGAUCACCCAUGUAGAAGGCUGUCCUAUCU | – | – | 5.99 | 14.3
GCAUCACAUGAGGAUCACCCAUGUCUUCGGAGCGGAGGAUAUGGUCACUGUAAACAGUGGCCAGAAGGCUGGAUGC | – | 25.5 | – | –
GUCAGCUCGUGAGGAUAUACACCACUGCUUCGGCAGUGUAUUAAGAUCACAUGAGGAUCACCCAUGUAGAAGGCACGAGCUGAU | – | – | 14.5 | 255
GCACUGGAUGUAGGAUAUCAGGACGAUAAGUCCUGAGAAGGACAUGAGGAUCACCCAUGUAAACUCUAACCAGUGCAUAAUAUA | – | – | 14 | 20.4
GGGUACAUCGGAGGAUAUCAUGGAAAUACAUGAGGAUCACCCAUGUCGAUGGAGACAUCGGAGAUUGAGAAGGCCGAUGUACCG | 27.3 | 6.38 | – | –
GCUCGGCGUCAGAAGGCAGACGCGAAGCGCGUUUGAGGAUAUGACAUGAGGAUCACCCAUGUAGGUGUGCGAAAUUGUAAUCAC | – | – | 301 | 309
AAACUACUAGGAUAUACAACGGUGUCCUAACUACUAAGAAAACAUGAGGAUCACCCAUGUAGAAGGAGUAGUGA | – | – | 34.5 | 62.3
CGGCGUUGUCGAGAGGAUAUGCGGUGAUGGACAUGAGGAUCACCCAUGUUAGCGAUAGCAUUACGGUAGAAGGCUCUACAGCUGC | 65 | 17 | – | –
CAUUAUGUUGAGGAUAUGCACCGGCUCACUGACGCAGAAGGCGACACAUGAGGAUCACCCAUGUCAGUUCGCGA | – | – | 15.5 | 15.8
AGAUCAACCACAGGAUAUGGCUAGCAUAGCUAGCCAGAAGGGUGGUCGUAUCCAUGUAAAUACAUGAGGAUCACCCAUGUAUCC | 220 | 119 | – | –
GUCAGCUCGUGAGGAUAUACAACACUGCUUCGGCAGUGUAUUAAGAUCACAUGAGGAUCACCCAUGUAGAAGGCACGAGCUGCU | – | – | 12.9 | 276
GCGAAGAACGAGAAGGCCACUACAUGAGGAUCACCCAUGUCGUGGAGUAUUGGAGGAUAUCGUUCGGCGUCUCAUGAGGACAUA | – | – | 4.95 | 5.22
UUAAUUAAUUAAUUGCAGAAUUACAUGAGGAUCACCCAUGUAUAGGAUAUCGUCAGGAAUACUGACGAGAAGGAUACAUACUGC | – | – | 17.9 | 26.6
CUGUUUUUCGCAGGAUAUGCUCCUCCUUUAUUAGCAGAAGGGCGUUAAACAUGAGGAUCACCCAUGUAUGGUAAUGACAUUUUC | – | – | 33.6 | 209
CCGGUAUAGGAGGAUAUAGGAGUCGAUAGACACCUAGAAGGCCUGACAUGAGGAUCACCCAUGUGUCCUUCCGG | – | – | 19.6 | 55.8
AUAUCUUUAUCAGGAUAUGGACAGGCCUGUCCGUAUUGAGACAGUAACAUGAGGAUCACCCAUGUCCAGAAGGGAUCGAUGUAU | – | – | 56.5 | 45.8

Sequence | apparent Kd [1] [nM] | apparent Kd [2] [nM] | apparent Kd [3] [nM] | apparent Kd [4] [nM]
GUAGAACAUGAGGAUCACCCAUGUGAAGACGCAUGAGGAUAUAUACGUAAAUAGCAUACGAUAGAAGGCAUGAUAA | 51.8 | 26.8 | – | –
AUGGUCAUGUUAGGAUAUGACGCGCUGUACGCAUCAGAAGGAACAUGAGGAUCACCCAUGUAUAGAGUAAUGUCGCUUACUCUC | – | – | 47.9 | 187
GUAUAUCACUAAGGAUAUCUGUAAUUUGUUGAAACAUGAGGAUCACCCAUGUUCAUGAAUUUAUAGGAGAAGGUAGAGAUAUAC | 4.24 | 4.15 | – | –
CGAUAACAUAGUUAUCCGUAACGGACAUGAGGAUCACCCAUGUAGGAUAUGUUACUAAACUAGUAACAGAAGGACAUGAGUCUU | – | – | – | 295
CACUCGUGUCUAGGAUAUGAGUGACAAGCGCGAGAUUUCCUCGCCGCUAGCUCAGAAGGAGACAUGAGGAUCACCCAUGUAAGG | – | – | 90 | 24.4
GUGCAGAUGUAAGGAUAUCGACUGGAAUACAGUCGAGAAGGUACAUGAGGAUCACCCAUGUAAAUGAAAGAUAAUAAACUGCAC | – | – | 15.3 | 26.1
GUUGUAUUAAGUUCAUACUAUAUGAUAGAAGGUGAAAGAUAGACAUGAGGAUCACCCAUGUAAUUCAAGGAUAUGUAGUUACUC | 28.4 | 20.4 | – | –
ACAUGAGGAUCACCCAUGUUUUUUGGGUACUUUUGUUUCUGCAAGGAUAUGCAUUAUUUAUAUACGCAGAAGGUGCAUUACUUC | – | – | 573 | 708
AUCAGCUCGUCAGGAUAUACGUCACUGCGUCAGCAGUGUGGUUAGAUCACAUGAGGAUCACCCAUGUAGAAGGGACGAGCUGAU | – | – | 23.4 | 458
UUUAUGGGACAGAAGGGCAUUUACAUGAGGAUCACCCAUGUUCAUCAUUGCAGGAUAUGUAUUACAUGAGGAUCACCUAUGUUC | 170 | 82.5 | – | –
ACUGUUUGAUUCCUCUUUUACAUGAGGAUCACCCAUGUUAUCGAGGAUAUGCAUUAGAGUGUUUAGCAGAAGGCGAUGUAAUUG | – | – | 6.51 | 20.8
UAUAACAUGAGGAUCACCCAUGUGGUCGUCGUGGCCCUGUGACAGGAUAUCGGAGUUGGAGCAUACGAGAAGGGUUACGCGGCC | – | – | 10.5 | 12.4
AAUUAAUUGUAGAAGGUACUUAAUUAUGAUAUGUAAGGAUAUACGAUAUUAUAACGACAUGUAUGACAUGAGGAUCACCCAUGU | 11.2 | 8.4 | – | –
UUGUACAUAGGAUAUAGUUGUUUCUACAUGAGGAUCACCCAUGUUAUUCCUCUCUCCCUUCUAGAAGGAUGUUUUU | – | – | 40.9 | 38
UGUCGGUGCAGAGGAUAUUACAUGAGGAUCACCCAUGUAUGAACCAAUAGCUGGAAACAGCAAUGUAAGAAGGCUGCUCCGACA | – | – | 11.8 | 168
UAUAUAUAGUAAGGAUAUGUAUUAAUUUGAUAAACAGAAGGUACUGACAUGAGGAUCACCCAUGUUUUAGUGUGGGCAUGUAGA | – | – | 98.9 | 164
GUCACGUAAGGAUAUCAUUAGUUGGACAUGAGGAUCACCCAUGUGAGACUAACUCCGGCGUGAGAAGGUGCGUUAA | – | – | 13.4 | 16.7
UUACUAUUGCAGAAGGCUCAAUAAUAUAUAAAGGGAGGAUAUGCAACAUGAGGAUCACCCAUGUUUCACCCAUAUGAGGAUCAC | – | – | 9.51 | 13
UGUGAGUUGAUGUUAGAUAGGAGUACAUGAGGAUCACCCAUGUAGGAUAUUCAAAGACGCAGAUAGAAGAAGGACAUAGGUUUC | – | – | 16.1 | 14.8
AGUGUGUGGCAGGAUAUGCGAUUUGUAGGUGUUGCAGAAGGGUCUACAUGAGGAUCACCCAUGUGUGCGGUUGA | – | – | 283 | 570
GGGCUGGGAGGAUAUUCAUUGGGAAACAUGAGGAUCACCCAUGUGAUAUAAGGGAAAUCCGGAGAAGGCUCGGUUC | – | – | 18.1 | 18.8
CCAGACGUAGGAUAUACAUUUGGGUAAUCCCGCGGAUAAUUACAUGAGGAUCACCCAUGUAGAAGGGCGGUAAA | – | – | 38.7 | 28
CGUGCAUAUGUAGGAUAUGGUUAUCUAUGUCUAGUUACUAGACAUAGAUAACCAGAAGGACAUGAGGAUCACCCAUGUAGCACG | – | – | 9.7 | 17.4
CUUUAGUGAGGAUAUCUGGCUUCGAUCGUGAGAUCGAGGCUAGAGAAGGCACAUGAGGAUCACCCAUGUUCCUU | – | – | 15.4 | 34.7
AGUGUCGGCACAGGAUAUGAGAUGCCGGCAGACAUGAGGAUCACCCAUGUAAGCGAACCGGGCAGUCAGAAGGGUGAUCGACGA | 161 | 29.7 | – | –
ACAAAGUGAGGAUAUGCUAUCGUACAUUAUUGUUAUCGUUUGCAGAAGGCACAUGAGGAUCACCCAUGUAAGAA | – | – | 29.4 | 30.5
AAUAAUUAGUAAGGAUAUACUAGCGAUUAGCUUGUAGAAGGUACAGUCUUAUGUAUAACAAAUUAACAUGAGGAUCACCCAUGU | 10.2 | 7.39 | – | –
